Measured values taken from ChEMBL document CHEMBL4513216, “Probing the Open Global Health Chemical Diversity Library for Multistage-Active Starting Points for Next-Generation Antimalarials” (ACS Infect Dis, 2020).

Assay: Toxicity liver stage against HepG2, at 10uM
Format: cell-based
Design: test concentration 10 uM, cell line HepG2-A16-CD81EGFP
Details: human, HepG2-A16-CD81EGFP cells; read-out: INHIBITION
Summary of the method: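 Uninfected HepG2-A16-CD81EGFP cells, 3 × 10^3 per well, 1536-well, plated on prespotted compound at 10 μM final, parasite-free screening media added to match infected plates; puromycin 10 μM positive, DMSO 0.5% negative; run in parallel with 48 h PbLuc assay at 37 °C, 5% CO2; viability by CellTiter-Glo luminescence, normalized to controls.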
CN(C)C(CNS(=O)(=O)c1cc(F)ccc1F)c1cccn1C (configuration not stated) showed a cytotoxicity at 10 µM of 1.33%.
In the case of CCN1C[C@@H]2CN(S(=O)(=O)c3cccs3)C[C@@H]2C1=O, the cytotoxicity at 10 µM is reported as -2.42%.
With CSCC[C@H](NC(=O)Cn1ccc2c(Cl)cccc21)C(=O)O the cytotoxicity at 10 µM was 4.18%.
CCC(CO)NC(=O)c1ccc2ccc(N(C)CC3CC3)n2c1 (configuration not stated) gave a cytotoxicity at 10 µM of 4.82%.
With Cc1cccc(CN2C[C@@H]3CCCO[C@@H]3[C@H](NS(C)(=O)=O)C2)n1 the cytotoxicity at 10 µM was -8.06%.
Nc1nnnn1NCc1ccccc1C(F)(F)F gave a cytotoxicity at 10 µM of 5.56%.
CC(=O)NCc1ccc(-c2ccccc2C(=O)O)cn1 gave a cytotoxicity at 10 µM of 1%.
With CCN(CC)S(=O)(=O)N1C[C@@H](O)[C@H](Oc2cccc(F)c2)C1 the cytotoxicity at 10 µM was 9.73%.
Work on Cc1ccc(CC2COCCN(S(C)(=O)=O)C2)nc1 (configuration not stated) yielded a cytotoxicity at 10 µM of -0.56%.
Cc1nc(CSCCC(=O)Nc2cccc(N3CCNC3=O)c2)cs1 gave a cytotoxicity at 10 µM of 5.31%.
CC1CS(=O)(=O)CCN1CCCc1ccc(Cl)cc1 (configuration not stated) gave a cytotoxicity at 10 µM of 9.28%.
For CC(C)Oc1cccc(CN(C)C(=O)Cc2ccon2)c1, the cytotoxicity at 10 µM was -2.09%.
With CCSCCC(C)NC(=O)Nc1cccn(C)c1=O (configuration not stated) the cytotoxicity at 10 µM was -2.19%.
Compound NC(=O)Nc1cccc(CNC(=O)CCCc2ccccc2)c1 has a cytotoxicity at 10 µM of -10.1%.
For Cc1nc(CN2CCCN(Cc3nc4ccccc4o3)CC2)no1, the cytotoxicity at 10 µM was 12.3%.
O=C(NCCOc1ccc(Cl)cn1)Nc1cccnc1 showed a cytotoxicity at 10 µM of -2.3%.
Work on CCCNC(=O)NCc1ccccc1NS(=O)(=O)c1ccccc1 yielded a cytotoxicity at 10 µM of 10.3%.
For COCc1ccccc1C(=O)N1CCN(C2=NCC(C)(C)S2)CC1, the cytotoxicity at 10 µM was 6.11%.
Compound CC(C)CNC(=O)CC1OCCc2ccsc21 (configuration not stated) has a cytotoxicity at 10 µM of -3.49%.
Work on COc1ccc(CN(C)C(=O)NC(C)c2nncn2C)cc1F (configuration not stated) yielded a cytotoxicity at 10 µM of -2.85%.
For CC(C)C(C(=O)N1CCN(Cc2ccccn2)CC1)n1cncn1 (configuration not stated), the cytotoxicity at 10 µM was -14.5%.
With COCCCN1CCC(NC(=O)C2CC2)CC1 the cytotoxicity at 10 µM was -5.02%.
Work on CC(C)CNC(=O)CNC(=O)NC(C)COc1ccccc1F (configuration not stated) yielded a cytotoxicity at 10 µM of -0.956%.
With CCS(=O)(=O)NCCCNc1cc(N2CCCC2CO)ncn1 (configuration not stated) the cytotoxicity at 10 µM was 2.2%.
CC(C)Cn1cc(NCc2cscn2)cn1 gave a cytotoxicity at 10 µM of 3.86%.
With CC(C)n1ccc(=O)nc1SC1CCN(c2ccccc2F)C1=O (configuration not stated) the cytotoxicity at 10 µM was 11.8%.
In the case of CCN(CC)C(=O)COc1ccnc2cc(OC)ccc12, the cytotoxicity at 10 µM is reported as -2.17%.
Compound O=C(c1ccc(F)cc1F)N1CCN(C(=O)C2CCCCC2)CC1 has a cytotoxicity at 10 µM of -0.876%.
CCNc1ncc(CN(Cc2ccccc2)CC(C)CO)cn1 (configuration not stated) gave a cytotoxicity at 10 µM of 6.33%.
CCc1nc(N2CCN(Cc3ncccc3C)CC2)c2cnn(C)c2n1 showed a cytotoxicity at 10 µM of -6.46%.
Compound Cc1cc2nc(-c3ccccc3)cc(NCC3CCS(=O)(=O)C3)n2n1 (configuration not stated) has a cytotoxicity at 10 µM of 1.38%.
In the case of COc1cccc(OC)c1C(=O)N1C[C@@H](CN(C)C)[C@@H](CO)C1, the cytotoxicity at 10 µM is reported as -4.51%.
In the case of CCOc1cccc(C(C(=O)O)N(C)Cc2cc(C)no2)c1 (configuration not stated), the cytotoxicity at 10 µM is reported as 4.64%.
Work on Cc1ccc(NC2CCN(C(=O)CCNc3ncccn3)CC2)nn1 yielded a cytotoxicity at 10 µM of -7.69%.
Work on Cc1ncc(CN2CCOC(CNc3cccnn3)C2)s1 (configuration not stated) yielded a cytotoxicity at 10 µM of -19.8%.
CN(Cc1noc(C2CC2)n1)C1CCN(CCS(C)(=O)=O)C1 (configuration not stated) gave a cytotoxicity at 10 µM of -14.9%.
O=C(c1cnc(-c2ncccn2)s1)N1CCCC1Cn1cccn1 (configuration not stated) showed a cytotoxicity at 10 µM of -5.97%.
In the case of Cc1ccccc1OCCCC(=O)NC(C)c1nnc2n1CCC2 (configuration not stated), the cytotoxicity at 10 µM is reported as -11.5%.
Cc1nnc(NC(=O)CN2CCCC2c2c(C)nn(C)c2C)s1 (configuration not stated) gave a cytotoxicity at 10 µM of -14.1%.
Work on COc1ccccc1CC(=O)N1CCCC(c2cc(C)[nH]n2)C1 (configuration not stated) yielded a cytotoxicity at 10 µM of -21%.
Work on CC(NC(=O)NCc1cccc(N2CCCC2=O)c1)c1ccccc1 (configuration not stated) yielded a cytotoxicity at 10 µM of 4.52%.
Compound CC(C)N1CCC2(C=C(C(=O)NC3CC3)c3ccccc32)CC1 has a cytotoxicity at 10 µM of 1.29%.
Compound CCOC1COC2(CCN(Cc3ccc(F)cc3)CC2)C1 (configuration not stated) has a cytotoxicity at 10 µM of -0.508%.
Compound O=C(c1ccc(F)cc1)N1CCC2(CC1)CC(N1CCOCC1)C2 has a cytotoxicity at 10 µM of -7.52%.
Compound CC[C@@H]1N(Cc2ccc(C)s2)CCC[C@]12CCC(=O)N2C has a cytotoxicity at 10 µM of 4.94%.
Work on Cc1occc1C(=O)Nc1cccc(C(=O)OCC2CCCN2)c1 (configuration not stated) yielded a cytotoxicity at 10 µM of -2.09%.
Compound CCCNc1c(NC(=O)NCCOC)c(=O)oc2ccccc12 has a cytotoxicity at 10 µM of -6.23%.
